# Laboratory results as given in ChEMBL document CHEMBL3297707, “Dual protonophore-chitinase inhibitors dramatically affect O. volvulus molting” (J Med Chem, 2014).
# The source made the active and inactive calls. The rule behind the calls is not given here.
# Columns and labels:
# [1] = test system: HEK-293T; assay: Protonophoric activity in human HEK293T/17 cells assessed as mitochondrial membrane depolarization at 50 uM for 30 mins by TMRE dye based flow cytometry; type: functional, cell-based
# How it was run: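 Trypsinized HEK 293T/17 cells at 1–2 × 10^6/mL in 10% FBS DMEM, exposed to 50 μM compound or DMSO for 30 min at 37 °C. TMRE (~450 nM final) added for 30 min in the dark at 37 °C. Cells washed with 0.2% BSA/PBS; membrane polarization read by flow cytometry on 1–2 × 10^6 cells per sample.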
# [2] = target: T1, Chitinase (Onchocerca volvulus, UniProt Q25615); assay: Inhibition of Onchocerca volvulus L3 larvae chitinase using 20 uM 4-methylumbelliferyl-N,N',N''-beta-chitotrioside as substrate after 10 mins by microplate reader analysis
# T1 sequence (Q25615 whole entry): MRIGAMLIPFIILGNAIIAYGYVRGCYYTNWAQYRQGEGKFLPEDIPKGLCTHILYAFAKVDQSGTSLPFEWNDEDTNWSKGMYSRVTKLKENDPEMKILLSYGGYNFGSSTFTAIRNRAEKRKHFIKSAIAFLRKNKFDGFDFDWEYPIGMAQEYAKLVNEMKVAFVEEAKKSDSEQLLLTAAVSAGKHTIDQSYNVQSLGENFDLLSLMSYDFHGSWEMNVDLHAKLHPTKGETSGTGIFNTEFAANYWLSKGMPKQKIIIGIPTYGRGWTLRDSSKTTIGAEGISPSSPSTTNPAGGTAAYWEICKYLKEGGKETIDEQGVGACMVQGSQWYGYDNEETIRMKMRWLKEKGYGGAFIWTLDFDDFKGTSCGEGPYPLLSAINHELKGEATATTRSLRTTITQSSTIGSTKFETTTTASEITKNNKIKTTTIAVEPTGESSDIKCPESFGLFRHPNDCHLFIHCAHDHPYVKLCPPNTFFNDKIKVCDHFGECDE
# [3] = test system: HEK-293T; assay: Protonophoric activity in human HEK293T/17 cells assessed as mitochondrial membrane depolarization at 50 uM for 30 mins by TMRE dye based fluorescence spectrometry; type: functional, cell-based
# How it was run: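 HEK 293T/17 cells suspended at 1–2 × 10^6/mL in 10% FBS DMEM, given 50 μM compound or DMSO for 30 min at 37 °C, then stained with TMRE (~450 nM final) for 30 min in the dark at 37 °C. After washes in 0.2% BSA/PBS, fluorescence read on a plate reader (ex 549, em 575 nm). Mean ± sd, n = 3.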
# [4] = test system: Onchocerca volvulus; assay: Antiparasitic activity against Onchocerca volvulus assessed as inhibition of L3 to L4 larval molting at 1 uM for 24 hrs measured until 6 days by using inverted microscopic analysis in presence of PBMC; type: functional
# How it was run: (§1)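 O. volvulus L3 larvae pre-incubated with compound for 24 h, then complete medium (20% heat-inactivated FCS) and normal PBMCs added; molting assessed on day 6. Combination lines use a 1:1 mix with CCCP, each at the stated concentration. Percent molting taken over 10 wells, on average 5–10 larvae per well.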
# [5] = test system: Caenorhabditis elegans; assay: Drug accumulation in Caenorhabditis elegans at 10 uM after 12 hrs by LC-MS analysis; type: ADME, organism-based; details: in vivo
# How it was run: (§2)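 Synchronized worms grown to late L4 on E. coli OP50 at 25 °C for 40 h, washed and suspended in M9 (~5–10 worms/μL). Compound added at 10 μM (~2 nmol/mg worm) for 6 or 12 h at rt. Worms washed with 0.1% SDS, then water, and lyophilized. Extracted in cold MeOH/MeCN (1:1) with internal standard and quantified by LC-TOF MS against calibration in blank worms. Mean ± sd, n = 3, nmol/mg worm.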
# [6] = test system: Caenorhabditis elegans; assay: Drug accumulation in Caenorhabditis elegans at 10 uM after 6 hrs by LC-MS analysis; type: ADME, organism-based; details: in vivo; how it was run: as §2
# [7] = test system: Onchocerca volvulus; assay: Antiparasitic activity against Onchocerca volvulus assessed as inhibition of L3 to L4 larval molting at 10 uM for 24 hrs measured until 6 days by using inverted microscopic analysis in presence of PBMC; type: functional, organism-based; how it was run: as §1
# [8] = test system: Onchocerca volvulus; assay: Antiparasitic activity against Onchocerca volvulus assessed as inhibition of L3 to L4 larval molting at 1 uM for 24 hrs measured until 6 days by using inverted microscopic analysis in presence of PBMC and 1 uM protonophore CCCP; type: functional, organism-based; how it was run: as §1
# [9] = test system: Onchocerca volvulus; assay: Antiparasitic activity against Onchocerca volvulus assessed as inhibition of L3 to L4 larval molting at 0.5 uM for 24 hrs measured until 6 days by using inverted microscopic analysis in presence of PBMC and 0.5 uM protonophore CCCP; type: functional, organism-based; how it was run: as §1
# [10] = test system: Onchocerca volvulus; assay: Antiparasitic activity against Onchocerca volvulus assessed as inhibition of L3 to L4 larval molting at 2.5 uM for 24 hrs measured until 6 days by using inverted microscopic analysis in presence of PBMC and 2.5 uM protonophore CCCP; type: functional, organism-based; how it was run: as §1
# [11] = test system: Brugia malayi; assay: Inhibition of Brugia malayi chitinase using 20 uM 4-methylumbelliferyl-N,N',N''-beta-chitotrioside as substrate at 10 uM after 10 mins by microplate reader analysis
# [12] = target: T2, Chitinase (Onchocerca volvulus) (UniProt Q25615); assay: Inhibition of Onchocerca volvulus L3 larvae chitinase using 20 uM 4-methylumbelliferyl-N,N',N''-beta-chitotrioside as substrate at 10 uM after 10 mins by microplate reader analysis
# T2 sequence (whole entry): T1 sequence (Q25615 whole entry)
# [13] = test system: Onchocerca volvulus; assay: Antiparasitic activity against Onchocerca volvulus assessed as inhibition of L3 to L4 larval molting at 100 uM for 24 hrs measured until 6 days by using inverted microscopic analysis in presence of PBMC; type: functional, organism-based; how it was run: as §1
# [14] = test system: Entamoeba histolytica; assay: Inhibition of Entamoeba histolytica chitinase using 20 uM 4-methylumbelliferyl-N,N',N''-beta-chitotrioside as substrate at 10 uM after 10 mins by microplate reader analysis
# [15] = test system: Plasmodium falciparum; assay: Inhibition of Plasmodium falciparum chitinase using 20 uM 4-methylumbelliferyl-N,N',N''-beta-chitotrioside as substrate at 10 uM after 10 mins by microplate reader analysis
# [16] = test system: HEK-293T; assay: Cytotoxicity against human HEK293T/17 cells assessed as cell viability at 1 to 10 uM for 24 hrs by MTS assay; type: cell-based
# How it was run: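 HEK 293T/17 cells (2 × 10^4) plated and held 24 h at 37 °C, then treated at 1 and 10 μM final. MTS viability read at 0.5 and 24 h post-incubation.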
# [17] = test system: Caenorhabditis elegans; assay: Drug metabolism in Caenorhabditis elegans assessed as 5-iodo closantel formation after 12 hrs by LC/MS analysis; type: ADME, organism-based; details: in vivo
# [18] = test system: Caenorhabditis elegans; assay: Drug metabolism in Caenorhabditis elegans assessed as glucordinated metabolite formation after 12 hrs by LC/MS analysis; type: ADME, organism-based; details: in vivo
# [19] = test system: Caenorhabditis elegans; assay: Drug metabolism in Caenorhabditis elegans assessed as glycosylated metabolite formation after 12 hrs by LC/MS analysis; type: ADME, organism-based; details: in vivo
# [20] = test system: Caenorhabditis elegans; assay: Drug metabolism in Caenorhabditis elegans assessed as sulfated metabolite formation after 12 hrs by LC/MS analysis; type: ADME, organism-based; details: in vivo
# [21] = test system: Caenorhabditis elegans; assay: Toxicity in Caenorhabditis elegans; type: organism-based; details: in vivo
# [22] = test system: Caenorhabditis elegans; assay: Drug metabolism in Caenorhabditis elegans assessed as 3-iodo closantel formation after 12 hrs by LC/MS analysis; type: ADME, organism-based; details: in vivo
# [23] = target: T1, Chitinase; assay: Competitive inhibition of Onchocerca volvulus L3 larvae chitinase using 20 uM 4-methylumbelliferyl-N,N',N''-beta-chitotrioside as substrate after 10 mins by microplate reader analysis
SMILES,Activity [1],IC50 [2] [nM],Activity [3],Drug uptake [6],inhibition [7],also measured
COc1c(I)cc(I)cc1C(=O)Nc1ccc(Oc2ccccc2)cc1,inactive,1280,inactive,,,
COc1c(I)cc(I)cc1C(=O)Nc1ccc2ccccc2c1,inactive,890,inactive,Active,Active,inhibition [4]: inactive; Drug uptake [5]: 1.28 nmol/mg
CN(C(=O)c1cc(I)cc(I)c1O)c1ccc(Oc2ccccc2)cc1,,1810,,,,
O=C(Nc1ccc(Oc2cccc(Cl)c2)cc1)c1cc(I)cc(I)c1O,,1740,,,,
Cc1ccc(Oc2ccc(NC(=O)c3cc(I)cc(I)c3O)cc2)cc1,,1110,,,,
O=C(Nc1ccc2ccccc2c1)c1cc(I)cc(I)c1,inactive,1290,inactive,,,
COc1c(I)cc(I)cc1C(=O)Nc1ccc(Oc2ccc(Cl)cc2)cc1,inactive,600,inactive,Active,Active,inhibition [4]: inactive; inhibition [8]: inactive; inhibition [9]: inactive; inhibition [10]: Active; inhibition [11]: inactive; inhibition [12]: Active; inhibition [13]: Active; inhibition [14]: inactive; inhibition [15]: inactive
O=C(Nc1ccc(Oc2ccccc2Cl)cc1)c1cc(I)cc(I)c1O,,1200,,,,
O=C(Nc1ccc(Oc2ccccc2)cc1)c1cc(I)cc(I)c1O,Active,1980,Active,,,
COc1c(I)cc(I)cc1C(=O)N(C)c1ccc(Oc2ccccc2)cc1,inactive,3710,inactive,,,
O=C(Nc1ccc(Oc2ccc(Cl)cc2)cc1)c1cc(I)cc(I)c1O,Active,700,Active,Active,Active,inhibition at 1 µM [4]: 84%; Activity [16]: Non-toxic; inhibition [11]: inactive; inhibition [12]: Active; inhibition [14]: inactive
Cc1cc(C(C#N)c2ccc(Cl)cc2)c(Cl)cc1NC(=O)c1cc(I)cc(I)c1O (stereo not given) [CLOSANTEL],Active,,Active,Active,,Drug metabolism [17]: metabolite_detected; Drug metabolism [18]: metabolite_notdetected; Drug metabolism [19]: metabolite_notdetected; Drug metabolism [20]: metabolite_notdetected; Activity [21]: Non-toxic; Drug metabolism [22]: metabolite_detected
N#CC(C#N)=NNc1cccc(Cl)c1 [CARBONYL CYANIDE M-CHLOROPHENYLHYDRAZONE],,,,Active,Active,
Cc1ccc(-c2ccc(NC(=O)c3cc(I)cc(I)c3O)cc2)cc1,,990,,,,
O=C(Nc1ccc(-c2ccccc2)cc1)c1cc(I)cc(I)c1O,,470,,Active,,inhibition [11]: inactive; inhibition [12]: Active; inhibition [14]: inactive; inhibition [15]: inactive
O=C(Nc1ccc(Oc2ccc(Cl)cc2)cc1)c1cc(I)cc(I)c1,inactive,870,inactive,Active,,
COc1c(I)cc(I)cc1C(=O)O,,,,,inactive,
O=C(Nc1ccc(-c2ccc(Cl)cc2)cc1)c1cc(I)cc(I)c1O,,370,,Active,,inhibition [11]: inactive; inhibition [12]: Active; inhibition [14]: inactive; inhibition [15]: inactive
O=C(Nc1ccc(Oc2ccccc2)cc1)c1cc(I)cc(I)c1,inactive,1060,inactive,,,
O=C(Nc1ccc2ccccc2c1)c1cc(I)cc(I)c1O,Active,940,Active,Active,Active,inhibition at 1 µM [4]: 84%; Activity [16]: Non-toxic; Drug uptake [5]: 1.13 nmol/mg
O=C(Nc1ccc(Oc2ccc(F)cc2)cc1)c1cc(I)cc(I)c1O,,1570,,,,
O=C(Nc1ccc(Oc2ccc(Cl)cc2)c(Cl)c1)c1cc(I)cc(I)c1O [RAFOXANIDE],Active,340,Active,1.55 nmol/mg,Active,inhibition at 1 µM [4]: 84%; Activity [16]: Non-toxic; Drug uptake [5]: 1.73 nmol/mg; inhibition [11]: inactive; inhibition [12]: Active; inhibition [14]: inactive; Ki [23]: 130 nM
